What all share (assay type): functional, organism-based
For assay [1], the system named is Mycolicibacterium smegmatis. Put plainly: Concentration for complete inhibition of growth against clofazimine resistant Mycobacterium smegmatis 607 strain in vitro; Precipitation. In outline:
(§1)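 Strain: 20× step-up clofazimine-resistant mutant of M. smegmatis ATCC607. 10^5 viable cells inoculated into modified Kirchner's medium with 0.5% Tween 80. Drugs were added in DMSO (2% final in all tubes). Roller tubes were incubated at 37 °C for 72 h. Growth was read as optical transmission in a spectrophotometer.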

Assay [2] relates to Mycolicibacterium smegmatis. The assay is described as follows: Concentration for 100% inhibition of growth of dapsone sensitive Mycobacterium smegmatis 607 strain in vitro. In outline:
(§2)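 M. smegmatis ATCC607-derived strains (one of three used, including a dapsone-sensitive one) were grown in modified Kirchner's medium with 0.5% Tween 80, inoculated with 10^5 viable cells. Drugs were added in DMSO (2% final). Roller tubes were incubated at 37 °C for 72 h. Growth was read as spectrophotometric transmission.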

The subject of assay [3] is Mycolicibacterium smegmatis. The assay is described as follows: Concentration for complete inhibition of growth against rifampicin resistant Mycobacterium smegmatis 607 strain in vitro; Precipitation. In a few lines: as §2
The subject of assay [4] is Mycolicibacterium smegmatis. Put plainly: 100% inhibition of growth of clofazimine resistant Mycobacterium smegmatis 607 strain in vitro. In a few lines:
as §1

Assay [5] has as its system Mycolicibacterium smegmatis. The assay is described as follows: 100% inhibition of growth of rifampicin resistant Mycobacterium smegmatis 607 strain in vitro. In a few lines:
as §2

Our source for the Concentration values is ChEMBL document CHEMBL1124233, “Clofazimine analogues active against a clofazimine-resistant organism” (J Med Chem, 1988).

SMILES strings stand for the structures.

As for `CCOc1ccc(Nc2cc3nc4ccccc4n(-c4ccc(OCC)cc4)c-3cc2=N)cc1`, the Concentration in assay [1] was 100 µg/mL; in assay [2], 6 µg/mL; in assay [3], 50 µg/mL.
As to `NCCCCCC/N=c1\cc2n(-c3ccc(Cl)cc3)c3ccccc3nc-2cc1Nc1ccc(Cl)cc1`, the results for the Concentration in assay [4], in assay [2] and in assay [5] were 2 µg/mL, 0.3 µg/mL and 0.8 µg/mL, respectively.
Taken in the same sequence, the figures for `CC(C)CC/N=c1\cc2n(-c3ccc(Cl)cc3)c3ccccc3nc-2cc1Nc1ccc(Cl)cc1` were 80 µg/mL, 2 µg/mL and 3 µg/mL.
Take `CCN1CCCC(/N=c2\cc3n(-c4ccccc4)c4ccccc4nc-3cc2Nc2ccccc2)C1` (stereo not given): the figures for the Concentration in assay [4], in assay [2] and in assay [5] were 6 µg/mL, 0.4 µg/mL and 0.6 µg/mL, respectively.
Consider `OCCNCC/N=c1\cc2n(-c3ccccc3)c3ccccc3nc-2cc1Nc1ccccc1`, for which the Concentration in assay [4] was found to be 10 µg/mL; in assay [2] it was 5 µg/mL; in assay [5], 6 µg/mL.
As for `Clc1ccc(Nc2cc3nc4ccccc4n(-c4ccc(Cl)cc4)c-3c/c2=N\C2CCCC2)cc1`, the Concentration in assay [4] was 20 µg/mL; in assay [2], 3 µg/mL; in assay [5] it was 3 µg/mL.
In the case of `OCCN(CCO)CCC/N=c1\cc2n(-c3ccc(Cl)cc3)c3ccccc3nc-2cc1Nc1ccc(Cl)cc1`, the Concentration was 3 µg/mL in assay [4], 0.6 µg/mL in assay [2] and 1 µg/mL in assay [5].
For the compound `C/N=c1\cc2n(-c3ccc(Cl)cc3)c3ccccc3nc-2cc1Nc1ccc(Cl)cc1`, the Concentration worked out at 100 µg/mL in assay [4], 2 µg/mL in assay [2] and 2 µg/mL in assay [5].
With `CCC(CO)/N=c1\cc2n(-c3ccc(Cl)cc3)c3ccccc3nc-2cc1Nc1ccc(Cl)cc1` (stereo not given), the figures for the Concentration in assay [4], in assay [2] and in assay [5] were 100 µg/mL, 2 µg/mL and 10 µg/mL, respectively.
Taken in the same sequence, the figures for `NCCC/N=c1\cc2n(-c3ccc(Cl)cc3)c3ccccc3nc-2cc1Nc1ccc(Cl)cc1` were 1 µg/mL, 0.3 µg/mL and 0.4 µg/mL.
Consider `CCN(CC)CC/N=c1\cc2n(-c3ccc(Cl)cc3)c3ccccc3nc-2cc1Nc1ccc(Cl)cc1`, for which the Concentration in assay [4] was 12 µg/mL; in assay [2], 0.6 µg/mL; in assay [5], 0.6 µg/mL.
`CCNCCC/N=c1\cc2n(-c3ccc(Cl)cc3)c3ccccc3nc-2cc1Nc1ccc(Cl)cc1`: the Concentration in assay [4] was found to be 1 µg/mL; in assay [2] it was 0.2 µg/mL; in assay [5] it was 0.2 µg/mL.
Regarding `CC1CCC(/N=c2\cc3n(-c4ccc(Cl)cc4)c4ccccc4nc-3cc2Nc2ccc(Cl)cc2)CC1` (stereo not given), the Concentration worked out at 25 µg/mL in assay [4], 7.5 µg/mL in assay [2] and 7.5 µg/mL in assay [5].
On to `c1ccc(Nc2cc3nc4ccccc4n(-c4ccccc4)c-3c/c2=N\C2CCCC2)cc1`, for which the Concentration in assay [4] was 100 µg/mL; in assay [2], 3 µg/mL; in assay [5] it was 3 µg/mL.
For `CCN1CCCC1C/N=c1\cc2n(-c3ccc(Cl)cc3)c3ccccc3nc-2cc1Nc1ccc(Cl)cc1` (stereo not given), the Concentration in assay [4] is 10 µg/mL; in assay [2], 1 µg/mL; in assay [5], 1 µg/mL.
Consider `CCN(CC)CCCC(C)/N=c1\cc2n(-c3ccccc3)c3ccccc3nc-2cc1Nc1ccccc1` (stereo not given), for which the figures for the Concentration in assay [4], in assay [2] and in assay [5] were 2 µg/mL, 0.3 µg/mL and 0.4 µg/mL, respectively.
For `CCN1CCCC(/N=c2\cc3n(-c4ccc(Cl)cc4)c4ccccc4nc-3cc2Nc2ccc(Cl)cc2)C1` (stereo not given), in that order: 8 µg/mL, 0.5 µg/mL and 0.5 µg/mL.
For `CC(C)C/N=c1\cc2n(-c3ccccc3)c3ccccc3nc-2cc1Nc1ccccc1`, in that order: 20 µg/mL, 2 µg/mL and 3 µg/mL.
As to `c1ccc(Nc2cc3nc4ccccc4n(-c4ccccc4)c-3c/c2=N\CCCN2CCCC2)cc1`, the Concentration in assay [4] came to 0.6 µg/mL; in assay [2] it was 0.2 µg/mL; in assay [5], 0.2 µg/mL.
With `OCC/N=c1\cc2n(-c3ccccc3)c3ccccc3nc-2cc1Nc1ccccc1`, the Concentration in assay [4] came to 20 µg/mL; in assay [2] it was 3 µg/mL; in assay [5] it was 5 µg/mL.
